Screens from PubChem BioAssay.
An excerpt weighted towards active compounds, which were near 2.5% of everything screened.
Insulin prom inh: TRM-6 insulin promoter activity inhibition. TRM-6 cells (human fetal islet line), insulin promoter-eGFP reporter, imaging; reporter expression induced with tamoxifen. inhibition, % at 2 µM. 0.9% of 130,000 active. AID 1273;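 active = inhibition above the mean plus 3 SD, with well images judged a real hit on visual review, cut at about 60% in these data, passing the limit was not always enough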
NPY-Y2 antag: antagonists of human neuropeptide Y receptor Y2 | AID 793 | inhibition, % at 2.7 µM | 0.99% of 140,000 active | NPY-Y2 expressing cells, antagonist mode | P49146;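 also: 0% = vehicle with agonist challenge and 100% = reference antagonist with challenge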
NPY Y1 blocker: blocks the human neuropeptide Y Y1 receptor; P25929; HEK293-CNG Y1 cells, membrane potential fluorescence; NPY at EC95, then isoproterenol; inhibition, % at 3.6 µM; 1% of 200,000 active; AID 1040;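 active = inhibition above the campaign mean inhibition of all tested compounds plus 3 SD, cut at about 20% in these data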;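 also: 0% = DMSO wells given NPY plus isoproterenol and 100% = isoproterenol alone without NPY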
Target sequence (P25929 whole entry, looked up): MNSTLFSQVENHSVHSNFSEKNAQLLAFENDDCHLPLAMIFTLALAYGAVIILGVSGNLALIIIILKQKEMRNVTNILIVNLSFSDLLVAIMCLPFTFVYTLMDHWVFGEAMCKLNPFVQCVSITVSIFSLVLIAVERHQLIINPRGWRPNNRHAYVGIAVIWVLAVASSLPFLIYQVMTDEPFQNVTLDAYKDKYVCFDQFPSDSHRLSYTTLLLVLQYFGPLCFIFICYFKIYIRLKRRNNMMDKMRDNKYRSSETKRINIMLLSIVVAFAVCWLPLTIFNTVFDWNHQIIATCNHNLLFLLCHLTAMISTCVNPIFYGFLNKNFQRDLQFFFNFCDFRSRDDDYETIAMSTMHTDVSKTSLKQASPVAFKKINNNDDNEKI
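Assay system: HEK293 cells with Y1 receptor plus CNG channel | Probe or stimulus: NPY (25 nM), isoproterenol (1 µM), Ro 20-1724 (25 µM) | Timing: Compound incubation 1 h at room temperature, readout 45 min post-stimulation | Measured by: Membrane-potential fluorescent dye readout | Benchmarks: High control isoproterenol alone, low control NPY with isoproterenol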
NPY1 pot ag: human NPY-Y1 potentiation or agonism, primary screen | activation, % at 3.6 µM | NPY-Y1 expressing cells, potentiator/agonist activation | 0.37% of 220,000 active | AID 1304 | P25929; in the data active = activation above about 33%, passing the limit was not always enough;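 also: cells stimulated with NPY at EC10 then isoproterenol at EC100; 0% = low agonist plus stimulus and 100% = saturating agonist plus stimulus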
Ins promoter up: MIN6 insulin promoter up-regulation | MIN6 insulin promoter-GFP reporter, high-content imaging; hits give high values | AID 1625 | 0.3% of 190,000 active | z-score at 5 µM;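 active = z-score above 3 at 5 µM with at least 500 cells counted in the well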
NPY2 pot ag: potentiates or activates human NPY-Y2 receptor; cells expressing NPY-Y2, potentiator/agonist read-out; activation, % at 3.6 µM; 0.45% of 220,000 active; P49146; in the data active = activation above about 27%;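 also: cells stimulated with NPY near EC25 plus isoproterenol at EC100; 0% = vehicle plus submaximal agonist and 100% = vehicle plus saturating agonist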
NPY1 antag conf: human NPY-Y1 antagonism, confirmation | shares compounds with NPY Y1 blocker | HEK293-CNG NPY-Y1, membrane potential fluorescence, cAMP; NPY challenge against isoproterenol-raised cAMP | inhibition, % at 3.6 µM | AID 1254 | 21% of 1,200 active; in the data active = inhibition above about 20%;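 also: 0% = vehicle with agonist plus stimulus and 100% = stimulus alone without agonist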
NPY-Y2 antag ct: human NPY-Y2 antagonism in NPY-Y1 counter-screen. shares compounds with NPY Y1 blocker. HEK293 NPY-Y2 CNG membrane potential fluorescence; cells given NPY, then isoproterenol. inhibition, % at 3.6 µM. 28% of 1,200 active;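 also: 0% = DMSO with agonist challenge and 100% = reference antagonist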
Numbers without * were called inactive; · = no result shown. Rule as the data show it, unless noted: active = inhibition above about 17%; inactive = the rest.

SMILES | Insulin prom inh | NPY-Y2 antag | NPY Y1 blocker | NPY1 pot ag | Ins promoter up | NPY2 pot ag | NPY1 antag conf | NPY-Y2 antag ct
Cc1nn(S(=O)(=O)c2cccs2)c(C)c1Sc1ccc([N+](=O)[O-])cc1 | -54 | 5 | 10 | -5 | -0.69 | 7 | · | ·
CN1CCCN(C(=O)/C=C/c2ccc(Cl)cc2Cl)CC1 | · | · | 9 | -11 | -0.25 | 1 | · | ·
CC(C)c1ccc(NC(=O)C2CCCCC2C(=O)O)cc1 (configuration not stated) | -9 | 2 | 2 | -6 | 0.4 | 7 | · | ·
COc1ccccc1N(CC(=O)NC1CCCC1)C(=O)c1oc(C(C)(C)C)cc1C | · | · | 28* | 16 | -0.49 | -14 | 22* | 8
O=C(NCc1ccco1)c1cnn2c(C(F)(F)F)cc(-c3cccs3)nc12 | · | 3 | 16 | -14 | -2 | 1 | · | ·
Cc1cc(C)c(OCC(=O)Nc2nnc(-c3ccco3)o2)c(C)c1 | · | · | 31* | -17 | 0.9 | -10 | 10 | 11
CC(NC(=O)/C(C#N)=C/c1cn[nH]c1-c1ccccc1)c1ccccc1 (configuration not stated) | · | 4 | 1 | -25 | 1.7 | -12 | · | ·
O=C(CNC(=O)c1cnccc1C(F)(F)F)c1cccc(Cl)c1 | · | · | · | 15 | 0.46 | 4 | · | ·
Cc1ccc(NC(=O)C(Nc2ccccc2)c2ccccc2)cc1 (configuration not stated) | -70 | 4 | -2 | -8 | -0.13 | 8 | · | ·
Cc1ccccc1OCc1n(CC(=O)OC2CC(C)CCC2C(C)C)c2ccccc2[n+]1C (configuration not stated) | -29 | · | 29* | -35 | -5.1 | -17 | 36* | 42*
COc1ccc(C(=O)C2CCCN(Cc3cccn3-c3ccccn3)C2)c(OC)c1 (configuration not stated) | · | · | 27* | -28 | · | -36 | 21* | 18*
O=C(Nc1cccc(Cl)c1)C1C2CCC3C(CCC21)C3(Cl)Cl (configuration not stated) | · | 14 | 33* | -13 | -1.3 | 8 | 5 | 2
Cc1nn(S(=O)(=O)c2ccccc2)c(C)c1Sc1ccc([N+](=O)[O-])cc1 | -36 | 7 | 24* | -4 | 0.11 | 7 | 6 | 4
O=C(COc1ccc2ccccc2c1)NCCc1ccc2c(c1)OCCO2 | -38 | 16 | 25* | -52 | 0.08 | -10 | 17 | 11
Cn1ccnc1C1CCCCN1Cc1nc(-c2ccc(Cl)cc2)no1 (configuration not stated) | · | · | 43* | -15 | · | -26 | 13 | 9
OC1CCCN(Cc2ccc3ccc4cccc5ccc2c3c45)C1 (configuration not stated) | 16 | 11 | 25* | -35 | 0.03 | -18 | 10 | 17*
Cc1ccc(-n2cc(CN3CCN(Cc4nccn4C)CC3)c(-c3ccc(F)cc3)n2)cc1 | -45 | · | 31* | -29 | · | -26 | 16 | 19*
Cc1ccc(-n2nc(C)c3c2OC(N)=C(C#N)C3c2ccncc2)cc1 (configuration not stated) | · | 0 | 24* | 27 | 0.13 | 10 | -2 | 11
CCOc1ccc(OCC)c(NC(=O)Cn2c(C)nc3ccccc3c2=O)c1 | 43 | · | 11 | 7 | 0.44 | -8 | · | ·
CCCCCCC(=O)Oc1ccc(N2C(=O)CCC2=O)cc1 | 13 | · | 2 | 2 | 0.21 | -13 | · | ·
FC(F)(F)c1ccc(-c2n[nH]c(=S)o2)nc1 | · | · | · | 2 | -0.23 | -8 | · | ·
CCOCCCNc1nc2c(C)cccn2c(=O)c1/C=C1\SC(=S)N(CC(C)C)C1=O | -223 | 3 | 2 | -2 | · | 3 | · | ·
Cn1c(C(=O)N(Cc2ccccc2)Cc2cccs2)cc2sccc21 | -12 | 7 | 21* | -25 | -0.79 | -18 | 6 | 5
C=C1C(C(=O)Nc2cccc(OC)c2)C1C(=O)Nc1cccc(OC)c1 (configuration not stated) | · | · | 0 | -9 | 0.28 | 1 | · | ·
COc1ccc(C(=O)Nc2cccc(OC)c2)cc1 | -18 | 1 | -1 | -2 | 1.9 | 9 | · | ·
SMILES | Insulin prom inh | NPY-Y2 antag | NPY Y1 blocker | NPY1 pot ag | Ins promoter up | NPY2 pot ag | NPY1 antag conf | NPY-Y2 antag ct
CCOC(=O)c1[nH]c(C)c(C(=O)N2CCc3ccccc32)c1C | -61 | 5 | 32* | -14 | -1 | -10 | 0 | 9
Cc1ccc(S(=O)(=O)Cn2nnnc2C(C(C)C)N2CCSCC2)cc1 (configuration not stated) | -57 | 0 | 21* | 14 | 0.82 | 3 | 0 | 2
O=C(CN1CCN(C2CCCCC2)CC1)Nc1ccccc1-c1ccccc1 | · | 17 | 21* | -36 | 0.46 | -15 | 6 | 12
O=C(/C=C/c1c(Cl)nc2ccccn12)Nc1ccc(F)cc1 | 4 | · | 5 | -2 | -0.79 | -6 | · | ·
C=C(C)CNC(=S)NN=C1c2ccccc2-c2ccccc21 | · | · | 33* | -54 | -0.74 | -37 | 36* | 69*
Fc1ccccc1CSc1nnc(-c2cccnc2)o1 | -7 | · | -1 | -1 | -0.76 | -3 | · | ·
COc1ccc(C2CC(c3cccs3)=NN2C(=O)COC(=O)C2CCCCC2)cc1OC (configuration not stated) | · | · | -3 | -13 | -0.23 | -8 | · | ·
CCCOC(=O)c1c(NC(=O)CSc2nc(-c3ccco3)cc(C(F)(F)F)n2)sc(C(=O)OC)c1C | · | 0 | 8 | -12 | -0.14 | -3 | · | ·
O=C(CCCc1cccs1)Nc1nc(-c2ccc(F)cc2)cs1 | 7 | 15 | 25* | -33 | -0.88 | -10 | 19 | 16
C/C(=N/NC(=O)c1ccoc1C)c1cccc(NC(=O)C2CC2)c1 | -10 | 0 | 0 | -7 | 0.12 | 6 | · | ·
CCOC(=O)c1ccc(Nc2ncnc3ccc(C)cc23)cc1 | -3 | 2 | 45* | -8 | -2 | -9 | 0 | 5
CCCC(C)C(=O)Nc1nc(C)c(-c2csc(Nc3ccccc3OC)n2)s1 (configuration not stated) | 0 | 9 | 24* | 2 | -2.4 | -14 | 13 | 6
Cc1cc(C)c(CN2CCC(CO)(CCOc3ccccc3)CC2)cc1C | · | · | 30* | -36 | -1.2 | -35 | 9 | 23*
O=C(N/N=C1/SCC(=O)N1Cc1ccco1)c1ccccc1F | · | · | 6 | -1 | -0.04 | -2 | · | ·
O=C(O)C1CCC(Cn2c(SCc3cc(=O)n4cc(Br)ccc4n3)nc3ccsc3c2=O)CC1 (configuration not stated) | 56 | · | 26* | -26 | -0.59 | -37 | 80* | 87*
O=C(NCc1cccc(F)c1)c1ccc(N2C(=O)Cn3c(cc4sccc43)C2=O)cc1 | 4 | 2 | 5 | 5 | 0.27 | 10 | · | ·
O=C1CS/C(=C\[N+](=O)[O-])N1c1ccccc1 | · | -2 | -2 | 14 | 0.04 | 8 | · | ·
CC(NC(=O)c1c(Cl)cnn1C)C1CCCO1 (configuration not stated) | · | · | · | 13 | -0.67 | 12 | · | ·
